{"data": "Assay results gathered from unrelated publications", "target": "Tyrosine-protein kinase TXK (TXK, Homo sapiens, UniProt P42681)", "tested at": "1 µM", "Sequence (P42681 1-527, as in one of the studies)": "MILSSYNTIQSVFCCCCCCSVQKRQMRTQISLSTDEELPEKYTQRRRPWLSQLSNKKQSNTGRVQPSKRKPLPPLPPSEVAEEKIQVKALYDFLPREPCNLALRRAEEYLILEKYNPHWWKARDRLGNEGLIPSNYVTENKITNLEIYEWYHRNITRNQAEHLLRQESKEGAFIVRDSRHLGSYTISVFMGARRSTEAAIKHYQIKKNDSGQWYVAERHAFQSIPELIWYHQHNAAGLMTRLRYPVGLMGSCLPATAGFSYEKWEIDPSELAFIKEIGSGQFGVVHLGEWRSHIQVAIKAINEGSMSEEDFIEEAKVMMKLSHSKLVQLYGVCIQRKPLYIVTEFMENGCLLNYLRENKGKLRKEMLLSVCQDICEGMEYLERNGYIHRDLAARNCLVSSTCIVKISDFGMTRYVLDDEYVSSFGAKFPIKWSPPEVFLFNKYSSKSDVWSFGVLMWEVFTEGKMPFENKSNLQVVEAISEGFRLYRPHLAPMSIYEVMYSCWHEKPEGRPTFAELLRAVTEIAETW", "note": "Each line is one published result; the experiments were not run side by side."}
{"SMILES": "CNC(=O)[C@@H]1CC[C@@H](n2c(-c3ccc4cnccc4c3)nc3ccc(C(=O)NCc4cccc(C(N)=O)c4)cc32)C1", "read-out": "binding", "technique": "competition with immobilised ligand", "remaining binding [%]": 100}
{"SMILES": "COc1ccnn2ncc(-c3ccnc(N(C)C)n3)c12", "read-out": "binding", "remaining binding [%]": 100}
{"SMILES": "CC1=C(C#N)[C@@H](c2ccc3[nH]nc(C)c3c2)C(C#N)=C(c2ccc(Cl)cc2)N1", "read-out": "binding", "technique": "competition with immobilised ligand", "remaining binding [%]": 88.1}
{"SMILES": "CC1CCCN1c1nccc(-c2cnn3ncccc23)n1 (stereo not shown)", "read-out": "binding", "remaining binding [%]": 100}
{"SMILES": "Cc1cnc(Nc2ccc(C(=O)N3CCC(N4CCCC4)CC3)cc2)nc1-c1cc2ccccc2s1", "read-out": "binding", "technique": "competition with immobilised ligand", "remaining binding [%]": 59}
{"SMILES": "CCc1ccccc1C(=O)Nc1n[nH]c2c(C)c(F)c(C3C(C#N)=C(C)N(C)C(C)=C3C#N)cc12", "read-out": "binding", "technique": "competition with immobilised ligand", "remaining binding [%]": 84}
{"SMILES": "C=CC(=O)N1CCC(C(=O)NCC(=O)N2CCN(c3nc(-c4cnc(N)nc4C(F)F)nc(N4CCOCC4)n3)CC2)CC1", "read-out": "binding", "technique": "competition with immobilised ligand", "remaining binding [%]": 100}
{"SMILES": "O=C(NCCCN1CCOCC1)c1ccc(Nc2ncc(Cl)c(-c3ccc(Cl)s3)n2)cc1", "read-out": "binding", "technique": "competition with immobilised ligand", "remaining binding [%]": 99}
{"SMILES": "CCCOc1ccc([C@@H]2[C@@H](C(=O)O)[C@H](c3ccc4c(c3)OCO4)CN2CC(=O)Nc2c(CC)cccc2CC)cc1", "read-out": "binding", "technique": "competition with immobilised ligand", "remaining binding [%]": 100}
{"SMILES": "c1cnn2ncc(-c3ccnc(N4CCC45COC5)n3)c2c1", "read-out": "binding", "remaining binding [%]": 100}
{"SMILES": "O=C(NCC1CCOCC1)c1n[nH]cc1NC(=O)c1c(F)cccc1F", "read-out": "binding", "technique": "competition with immobilised ligand", "remaining binding [%]": 100}
{"SMILES": "CN(C)c1nccc(-c2cnn3ncccc23)n1", "read-out": "binding", "remaining binding [%]": 100}
{"SMILES": "CC(=O)c1c(NS(C)(=O)=O)c2cc(-c3ccc(Cl)cc3)c(-c3ccc(Cl)cc3Cl)nc2n(C)c1=O", "read-out": "cell-free assay", "technique": "competition with immobilised ligand", "remaining binding [%]": 100}
{"SMILES": "C[C@@H]1CCN(c2nccc(-c3cnn4ncccc34)n2)C1", "read-out": "binding", "remaining binding [%]": 100}
{"SMILES": "Cc1nc(N2CC[C@@H](O)C2)ncc1-c1cc(C(F)(F)F)cc2[nH]ncc12", "read-out": "binding", "technique": "competition with immobilised ligand", "remaining binding [%]": 100}
{"SMILES": "N[C@@H]1CCN(c2nccc(-c3cnn4ncccc34)n2)C1", "read-out": "binding", "remaining binding [%]": 100}
{"SMILES": "COc1cnc(Nc2cccc(S(N)(=O)=O)c2)nc1N1CCN(c2ccccc2)CC1", "read-out": "binding", "technique": "competition with immobilised ligand", "remaining binding [%]": 100}
{"SMILES": "O=C(c1ccc(Nc2ncc(Cl)c(-c3ccc(Cl)s3)n2)cc1)N1CCC(N2CCCC2)CC1", "read-out": "binding", "technique": "competition with immobilised ligand", "remaining binding [%]": 80}
{"SMILES": "CCOCCn1cc(C(=O)Nc2ccc(-n3nc(-c4cccnc4)cc3C(F)(F)F)cn2)ccc1=O", "read-out": "binding", "technique": "competition with immobilised ligand", "remaining binding [%]": 81}
{"SMILES": "CN(C)c1ncc(F)c(-c2cnn3ncccc23)n1", "read-out": "binding", "remaining binding [%]": 100}
{"SMILES": "CCS(=O)(=O)c1cc2cc(C[C@@](O)(CC(C)(C)c3ccc(F)cc3C(N)=O)C(F)(F)F)[nH]c2cn1", "read-out": "cell-free assay", "technique": "competition with immobilised ligand", "remaining binding [%]": 97}
{"SMILES": "CCN1CCN(Cc2ccc(C(=O)Nc3ccc(C)c(Oc4ccc5c(c4)CC(=O)N5)c3)cc2C(F)(F)F)CC1", "read-out": "binding", "technique": "competition with immobilised ligand", "remaining binding [%]": 100}
